Several values for one entry are separate records, joined by “and”; a condition that tells them apart may be missing. Equal entries are not always repeated.
Assays:
[1] = Compound was evaluated for lethal dose after intraperitoneal administration using iron overload rat model; type: toxicity, organism-based; details: in vivo, ip
[2] = test system: Mus musculus; experiment: BDF1 male mice were administered with 300 mg/kg intraperitoneally and number of survivors was determined out of 10 tested; type: functional; details: route intraperitoneal
Procedure, shortened: (§1)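 Male BDF1 mice were iron-loaded by transfusion of canine red cells. The cells were heparinised, washed twice in isotonic saline and heated at 50 °C for 30 min. Dosing started two days after the last transfusion, once daily for 7 consecutive days. Compounds were given in distilled water or as a fine aqueous suspension with Polysorbate 80 (2% final). Toxic signs were recorded daily and survivors counted per group.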

[3] = test system: Mus musculus; experiment: BDF1 male mice were administered with 250 mg/kg orally and percent change in iron levels was determined in Liver; type: functional; details: route oral
Procedure, shortened: (§2)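 Hypertransfused male BDF1 mice (canine red cells, washed and heated at 50 °C for 30 min) were dosed orally for 7 days with compound in distilled water or a fine suspension with Polysorbate 80 (2% final). Daily group urine and pooled feces (1 N HCl digest, 90 °C, 30 min, triplicate) were collected, and liver and spleen were homogenized. Iron was measured by atomic absorption and reported as % change vs transfused control.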

[4] = test system: Mus musculus; experiment: BDF1 male mice were administered with the compound and number of survivors was determined at a dose 250 mg/kg peroral out of 10 tested; type: functional; details: route oral; procedure, shortened: as §1
[5] = test system: Mus musculus; experiment: BDF1 male mice were administered with 250 mg/kg orally and percent change in iron levels was determined in Spleen; type: functional; details: route oral; procedure, shortened: as §2
[6] = test system: Mus musculus; experiment: BDF1 male mice were administered with 250 mg/kg orally and percent change in iron levels was determined in Feces; type: functional; details: route oral; procedure, shortened: as §2
[7] = test system: Mus musculus; experiment: BDF1 male mice were administered with 250 mg/kg orally and percent change in iron levels was determined in Urine; type: functional; details: route oral; procedure, shortened: as §2
[8] = test system: Rattus norvegicus; experiment: Percent change in iron levels was determined in urine using iron overload rat model where the route of administration is Intraperitoneal; type: functional
[9] = test system: Rattus norvegicus; experiment: Percent change in iron levels was determined in urine using iron overload rat model where the route of administration is Peroral; type: functional
[10] = test system: Rattus norvegicus; experiment: Percent change in iron levels was determined in feces using iron overload rat model where the route of administration is Intraperitoneal; type: functional

## CCOC(=O)C(NCCNC(C(=O)OCC)c1ccccc1O)c1ccccc1O (stereo unspecified)
[1]
  LD50: ≥ 800 mg/kg

## COC(=O)CN(Cc1ccccc1O)CC1CN(Cc2ccccc2O)CC(=O)O1 (stereo unspecified)
[2]
  No. of survivors: 10

## O=C(CN(CCN(CC(=O)OCc1ccccc1)Cc1ccccc1O)Cc1ccccc1O)OCc1ccccc1
[3]
  Iron change: -10%
[4]
  No. of survivors: 10
[5]
  Iron change: -21%
[6]
  Iron change: -10%
[7]
  Iron change: 62%

## O=C(O)C(NCCNC(C(=O)O)c1ccccc1O)c1ccccc1O (stereo unspecified)
[8]
  Iron change: 484%
[9]
  Iron change: 19% and 31%
[10]
  Iron change: 111%
[1]
  LD50: 175 mg/kg

From ChEMBL document CHEMBL1123309, “Esters and lactones of phenolic amino carboxylic acids: prodrugs for iron chelation” (J Med Chem, 1986)
